Test results: ChEMBL document CHEMBL2069274, “Novel 3-nitro-1H-1,2,4-triazole-based amides and sulfonamides as potential antitrypanosomal agents” (J Med Chem, 2012)
Active and inactive are the calls of the source. The rule behind the calls is not given here.

Assays:
[1] = tested on: Trypanosoma brucei rhodesiense; assay: Antitrypanosomal activity against Trypanosoma brucei rhodesiense STIB 900 trypomastigotes; format: functional, organism-based
In short: (§1)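 96-well format screens: bloodstream-form T. b. rhodesiense trypomastigotes, T. cruzi amastigotes within infected L6 rat skeletal myoblasts, axenically grown L. donovani amastigotes, and uninfected L6 cells for cytotoxicity. IC50 (μM) obtained by linear regression from sigmoidal dose–inhibition curves.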

Trypanosoma cruzi [2] = assay: Antitrypanosomal activity against Trypanosoma cruzi Tulahuen C4 amastigotes; format: functional, organism-based; in short: as §1
Leishmania donovani = assay: Antileishmanial activity against Leishmania donovani MHOM-ET67/L82 amastigotes; format: functional, organism-based; in short: as §1
L6 = assay: Cytotoxicity against rat L6 cells; format: cell-based; in short: as §1
[3] = tested on: Trypanosoma brucei brucei; assay: Antitrypanosomal activity against bloodstream form of Trypanosoma brucei brucei Lister 427 clone 221a; format: functional, organism-based
In short: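 Bloodstream-form parasites seeded at 1 × 10^3 per ml in growth medium with a range of compound concentrations; where required, TbNTR expression induced with tetracycline (1 μg/mL). Incubation 3 days at 37 °C, then Alamar blue added for a further 16 h. Cell density read and IC50 determined.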

[4] = biological target: Trypanothione reductase (Trypanosoma brucei brucei) (UniProt P39051); assay: Inhibition of Trypanosoma brucei brucei trypanothione reductase at <100 uM
Trypanothione reductase (Trypanosoma brucei brucei), sequence (P39051 whole entry, looked up): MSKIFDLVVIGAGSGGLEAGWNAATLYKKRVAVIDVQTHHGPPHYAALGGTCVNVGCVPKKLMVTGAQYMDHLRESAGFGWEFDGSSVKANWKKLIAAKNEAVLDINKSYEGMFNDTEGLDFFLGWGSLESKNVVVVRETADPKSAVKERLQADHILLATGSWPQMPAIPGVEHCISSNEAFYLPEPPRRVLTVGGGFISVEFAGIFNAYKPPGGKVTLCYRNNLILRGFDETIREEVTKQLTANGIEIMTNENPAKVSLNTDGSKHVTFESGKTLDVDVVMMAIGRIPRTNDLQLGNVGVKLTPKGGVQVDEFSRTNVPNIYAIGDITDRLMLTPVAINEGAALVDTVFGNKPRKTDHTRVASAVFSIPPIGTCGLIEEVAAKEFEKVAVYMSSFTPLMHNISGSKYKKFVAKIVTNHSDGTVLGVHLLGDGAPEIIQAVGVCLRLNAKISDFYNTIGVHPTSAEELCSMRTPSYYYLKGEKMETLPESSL

Trypanosoma cruzi [5] = assay: Ratio of benznidazole IC50 to compound IC50 for Trypanosoma cruzi Tulahuen C4 amastigotes; format: functional
[6] = Selectivity index, ratio of IC50 for rat L6 cells to IC50 for Trypanosoma cruzi Tulahuen C4 amastigotes
[7] = Selectivity index, ratio of IC50 for rat L6 cells to IC50 for Trypanosoma brucei rhodesiense STIB900 trypomastigotes
[8] = tested on: Trypanosoma brucei brucei; assay: Antitrypanosomal activity against bloodstream form of Trypanosoma brucei brucei Lister 427 clone 221a overexpressing tet-inducible NTR in absence of tetracycline after 3 days; settings: 72 h
[9] = tested on: Trypanosoma brucei brucei; assay: Antitrypanosomal activity against bloodstream form of Trypanosoma brucei brucei Lister 427 clone 221a overexpressing tet-inducible NTR in presence of tetracycline after 3 days; settings: 72 h
[10] = tested on: Trypanosoma brucei brucei; assay: Selectivity ratio of IC50 for Trypanosoma brucei brucei Lister 427 clone 221a overexpressing tet-inducible NTR in absence of tetracycline to IC50 for Trypanosoma brucei brucei overexpressing tet-inducible NTR in presence of tetracyclin
[11] = Selectivity index, ratio of IC50 for rat L6 cells to IC50 for Leishmania donovani MHOM-ET67/L82 amastigotes
[12] = tested on: Trypanosoma brucei brucei; assay: Activity of Trypanosoma brucei brucei recombinant Type I nitroreductase assessed as oxidised NADH level by spectrophotometric analysis
In short: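 His-tagged recombinant TbNTR, purified, assayed spectrophotometrically at 340 nm with nitrotriazole substrate (100 μM) and NADH (100 μM); activity expressed as nmol NADH oxidized min−1 mg−1 enzyme.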

O=C(NCCCCn1cnc([N+](=O)[O-])n1)c1ccc(OC(F)(F)F)cc1
IC50 [1]: 1.39 µM
IC50 (Trypanosoma cruzi [2]): 0.113 µM
IC50 (Leishmania donovani): 13 µM
IC50 (L6): > 268 µM
IC50 [3]: 3.6 µM
inhibition [4]: inactive
Ratio IC50 (Trypanosoma cruzi [5]): 13.8
selectivity ratio [6]: > 2380
selectivity ratio [7]: > 193
IC50 [8]: 1.05 µM
IC50 [9]: 0.1 µM
Ratio IC50 [10]: 11

Cc1ccc2nc(NC(=O)Cn3cnc([N+](=O)[O-])n3)sc2c1
IC50 [1]: 11.5 µM
IC50 (Trypanosoma cruzi [2]): 1.8 µM
IC50 (Leishmania donovani): 5.91 µM
IC50 (L6): 170 µM
Ratio IC50 (Trypanosoma cruzi [5]): 0.9
selectivity ratio [6]: 94.4
selectivity ratio [11]: 28.7
selectivity ratio [7]: 14.8

O=C(Cn1cnc([N+](=O)[O-])n1)Nc1nc2ccc(Cl)cc2s1
IC50 [1]: 48.5 µM
IC50 (Trypanosoma cruzi [2]): 6.59 µM
IC50 (Leishmania donovani): 5.82 µM
IC50 (L6): 163 µM
Ratio IC50 (Trypanosoma cruzi [5]): 0.2
selectivity ratio [6]: 24.8
selectivity ratio [11]: 28
selectivity ratio [7]: 3.4

O=[N+]([O-])c1nccn1CCCNS(=O)(=O)c1ccc(C(F)(F)F)cc1
IC50 [1]: 27.5 µM
IC50 (Trypanosoma cruzi [2]): 1.66 µM
IC50 (Leishmania donovani): 15.6 µM
IC50 (L6): 176 µM
inhibition [4]: inactive
Ratio IC50 (Trypanosoma cruzi [5]): 0.9
selectivity ratio [6]: 106

O=C(NCCCCn1cnc([N+](=O)[O-])n1)c1ccc(C(F)(F)F)cc1
IC50 [1]: 0.501 µM
IC50 (Trypanosoma cruzi [2]): 0.176 µM
IC50 (Leishmania donovani): 7.93 µM
IC50 (L6): 104 µM
IC50 [3]: 0.9 µM
Activity [12]: Active
Ratio IC50 (Trypanosoma cruzi [5]): 8.9
selectivity ratio [6]: 591
selectivity ratio [7]: 208
IC50 [8]: 1.3 µM
IC50 [9]: 0.13 µM
Ratio IC50 [10]: 10

O=C(NCCn1cnc([N+](=O)[O-])n1)c1ccc(C(F)(F)F)cc1
IC50 [1]: 3.16 µM
IC50 (Trypanosoma cruzi [2]): 0.438 µM
IC50 (Leishmania donovani): 33.4 µM
IC50 (L6): > 274 µM
IC50 [3]: 1.3 µM
Activity [12]: Active
inhibition [4]: inactive
Ratio IC50 (Trypanosoma cruzi [5]): 3.6
selectivity ratio [6]: > 625
IC50 [8]: 1.26 µM
IC50 [9]: 0.09 µM
Ratio IC50 [10]: 14

O=C(Cn1cnc([N+](=O)[O-])n1)Nc1nc2cc(Cl)ccc2o1
IC50 [1]: 34.4 µM
IC50 (Trypanosoma cruzi [2]): 7.88 µM
IC50 (Leishmania donovani): 4.68 µM
IC50 (L6): 26.3 µM
Ratio IC50 (Trypanosoma cruzi [5]): 0.2
selectivity ratio [6]: 3.3
selectivity ratio [11]: 5.6
selectivity ratio [7]: < 1

O=C(Cn1cnc([N+](=O)[O-])n1)N1CCC(Cc2ccccc2)CC1
IC50 [1]: 3.4 µM
IC50 (Trypanosoma cruzi [2]): 0.307 µM
IC50 (Leishmania donovani): 51.4 µM
IC50 (L6): 144 µM
IC50 [3]: > 10 µM
inhibition [4]: inactive
Ratio IC50 (Trypanosoma cruzi [5]): 5.1
selectivity ratio [6]: 468

O=[N+]([O-])c1ncn(CCCNS(=O)(=O)c2ccc(Cl)s2)n1
IC50 [1]: 1.99 µM
IC50 (Trypanosoma cruzi [2]): 0.438 µM
IC50 (Leishmania donovani): 33 µM
IC50 (L6): 244 µM
IC50 [3]: 2.3 µM
Ratio IC50 (Trypanosoma cruzi [5]): 3.6
selectivity ratio [6]: 556
selectivity ratio [11]: 7.4
selectivity ratio [7]: 122
IC50 [8]: 4.34 µM
IC50 [9]: 0.23 µM
Ratio IC50 [10]: 19

O=[N+]([O-])c1ncn(CCCNS(=O)(=O)c2ccc(C(F)(F)F)cc2)n1
IC50 [1]: 0.504 µM
IC50 (Trypanosoma cruzi [2]): 0.359 µM
IC50 (Leishmania donovani): 13.1 µM
IC50 (L6): 235 µM
IC50 [3]: 3.4 µM
Activity [12]: Active
inhibition [4]: inactive
Ratio IC50 (Trypanosoma cruzi [5]): 4.4
selectivity ratio [6]: 656
selectivity ratio [7]: 467
IC50 [8]: 7.83 µM
IC50 [9]: 0.25 µM
Ratio IC50 [10]: 31

O=[N+]([O-])c1ncn(CCCCNS(=O)(=O)c2ccc(OC(F)(F)F)cc2)n1
IC50 [1]: 0.477 µM
IC50 (Trypanosoma cruzi [2]): 0.203 µM
IC50 (Leishmania donovani): 7.8 µM
IC50 (L6): 112 µM
Ratio IC50 (Trypanosoma cruzi [5]): 7.7
selectivity ratio [6]: 552
selectivity ratio [11]: 14.4
selectivity ratio [7]: 235

O=C(Cn1cnc([N+](=O)[O-])n1)NCc1ccc(C(F)(F)F)cc1
IC50 [1]: 6.47 µM
IC50 (Trypanosoma cruzi [2]): 0.97 µM
IC50 (Leishmania donovani): 10.4 µM
IC50 (L6): 129 µM
IC50 [3]: 8.5 µM
inhibition [4]: inactive
Ratio IC50 (Trypanosoma cruzi [5]): 1.6
selectivity ratio [6]: 133

O=C(NCCCn1cnc([N+](=O)[O-])n1)c1ccc2ccccc2n1
IC50 [1]: 3.22 µM
IC50 (Trypanosoma cruzi [2]): 0.138 µM
IC50 (Leishmania donovani): 19.9 µM
IC50 (L6): 218 µM
IC50 [3]: > 10 µM
Activity [12]: Active
inhibition [4]: inactive
Ratio IC50 (Trypanosoma cruzi [5]): 11.3
selectivity ratio [6]: 1580
